According to ChEMBL document CHEMBL2046300, “A laccase-catalysed one-pot synthesis of aminonaphthoquinones and their anticancer activity” (2012):

Columns and labels:
Type in all cases: functional
TK-10 = experiment: Antiproliferative activity against human TK10 cells after 48 hrs by SRB assay; settings: TK-10, 48 h; for CC50: read-out: LC50 (the source's name)
How it was run: (§1)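 Cells kept as monolayers in RPMI with 5% FBS, 2 mM L-glutamine and 50 μg/mL gentamicin (37 °C, 5% CO2), used at passages 3–19. They were plated at 7–10 000 cells/well for 24 h, with a T0 plate TCA-fixed at drug addition. Compounds in DMSO, diluted in medium, at 5 concentrations (0.01–100 μM) for 48 h, duplicate. SRB read at 540 nm; net % growth gave GI50, TGI, LC50.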

MCF7 = experiment: Antiproliferative activity against human MCF7 cells after 48 hrs by SRB assay; settings: MCF7, 48 h; for CC50: read-out: LC50 (the source's name); how it was run: as §1
UACC-62 = experiment: Antiproliferative activity against human UACC62 cells after 48 hrs by SRB assay; settings: UACC-62, 48 h; for CC50: read-out: LC50 (the source's name); how it was run: as §1
HeLa = experiment: Antiproliferative activity against human HeLa cells after 48 hrs by SRB assay; settings: for CC50: read-out: LC50 (the source's name)

O=C(O)C1=C(Nc2cccc(F)c2)C(=O)c2ccccc2C1=O
GI50 (TK-10): 24.7 µM | TGI (TK-10): > 100 µM | CC50 (TK-10): > 100 µM | GI50 (MCF7): 9.08 µM | TGI (MCF7): 48.4 µM | CC50 (MCF7): 91 µM | GI50 (UACC-62): 5.28 µM | TGI (UACC-62): 13.7 µM | CC50 (UACC-62): 59.4 µM | GI50 (HeLa): 28 µM | TGI (HeLa): 60.3 µM | CC50 (HeLa): 92.5 µM

O=C(O)C1=C(Nc2ccccc2Cl)C(=O)c2ccccc2C1=O
GI50 (TK-10): 80.7 µM | TGI (TK-10): > 100 µM | CC50 (TK-10): > 100 µM | GI50 (MCF7): 63.5 µM | TGI (MCF7): > 100 µM | CC50 (MCF7): > 100 µM | GI50 (UACC-62): 31 µM | TGI (UACC-62): 65.8 µM | CC50 (UACC-62): > 100 µM | GI50 (HeLa): 28 µM | TGI (HeLa): 60.3 µM | CC50 (HeLa): 90.2 µM

O=C(O)C1=C(Nc2ccccc2F)C(=O)c2ccccc2C1=O
GI50 (TK-10): 36.9 µM | TGI (TK-10): > 100 µM | CC50 (TK-10): > 100 µM | GI50 (MCF7): 9.84 µM | TGI (MCF7): 50.8 µM | CC50 (MCF7): 92.2 µM | GI50 (UACC-62): 5.67 µM | TGI (UACC-62): 23.3 µM | CC50 (UACC-62): 65.4 µM | GI50 (HeLa): 47.5 µM | TGI (HeLa): 97 µM | CC50 (HeLa): > 100 µM

COc1cc([C@@H]2c3cc4c(cc3[C@@H](O[C@@H]3O[C@@H]5CO[C@@H](C)O[C@H]5[C@H](O)[C@H]3O)[C@H]3COC(=O)[C@H]23)OCO4)cc(OC)c1O [ETOPOSIDE]
GI50 (TK-10): 7.19 µM | TGI (TK-10): 49.7 µM | CC50 (TK-10): > 100 µM | GI50 (MCF7): 0.56 µM | TGI (MCF7): > 100 µM | CC50 (MCF7): > 100 µM | GI50 (UACC-62): 0.89 µM | TGI (UACC-62): 52.7 µM | CC50 (UACC-62): > 100 µM | GI50 (HeLa): 3.56 µM | TGI (HeLa): 40.2 µM | CC50 (HeLa): 87.5 µM

O=C(O)C1=C(Nc2cccc(Cl)c2)C(=O)c2ccccc2C1=O
GI50 (TK-10): 35.9 µM | TGI (TK-10): > 100 µM | CC50 (TK-10): > 100 µM | GI50 (MCF7): 43.2 µM | TGI (MCF7): > 100 µM | CC50 (MCF7): > 100 µM | GI50 (UACC-62): 17 µM | TGI (UACC-62): 49.1 µM | CC50 (UACC-62): 81.2 µM | GI50 (HeLa): 37.3 µM | TGI (HeLa): 70.7 µM | CC50 (HeLa): > 100 µM

O=C(O)C1=C(Nc2ccccc2)C(=O)c2ccccc2C1=O
GI50 (TK-10): 74.1 µM | CC50 (TK-10): > 100 µM | GI50 (MCF7): 42.6 µM | TGI (MCF7): > 100 µM | CC50 (MCF7): > 100 µM | GI50 (UACC-62): 6.66 µM | TGI (UACC-62): 30.7 µM | CC50 (UACC-62): 73.1 µM | GI50 (HeLa): 49.2 µM | TGI (HeLa): 97.2 µM | CC50 (HeLa): > 100 µM

CC(C)c1ccc(NC2=C(C(=O)O)C(=O)c3ccccc3C2=O)cc1
GI50 (TK-10): 8.38 µM | TGI (TK-10): 63.6 µM | CC50 (TK-10): > 100 µM | GI50 (MCF7): 37.7 µM | TGI (MCF7): > 100 µM | CC50 (MCF7): > 100 µM | GI50 (UACC-62): 5.19 µM | TGI (UACC-62): 10.8 µM | CC50 (UACC-62): 58.1 µM | GI50 (HeLa): 38.3 µM | TGI (HeLa): 73 µM | CC50 (HeLa): > 100 µM

O=C(O)C1=C(Nc2ccc(Cl)cc2F)C(=O)c2ccccc2C1=O
GI50 (TK-10): 13.4 µM | TGI (TK-10): 93.3 µM | CC50 (TK-10): > 100 µM | GI50 (MCF7): 21.4 µM | TGI (MCF7): 54.9 µM | CC50 (MCF7): 88.5 µM | GI50 (UACC-62): 4.17 µM | TGI (UACC-62): 7.94 µM | CC50 (UACC-62): 40.4 µM | GI50 (HeLa): 25.2 µM | TGI (HeLa): 55.5 µM | CC50 (HeLa): 85.9 µM

O=C(O)C1=C(Nc2ccc(Cl)cc2)C(=O)c2ccccc2C1=O
GI50 (TK-10): 13 µM | TGI (TK-10): 79 µM | CC50 (TK-10): > 100 µM | GI50 (MCF7): 17.2 µM | TGI (MCF7): 55.1 µM | CC50 (MCF7): 93 µM | GI50 (UACC-62): 3.98 µM | TGI (UACC-62): 7.83 µM | CC50 (UACC-62): 55.1 µM | GI50 (HeLa): 24.8 µM | TGI (HeLa): 55.4 µM | CC50 (HeLa): 86.1 µM

O=C(O)C1=C(Nc2ccc(F)cc2)C(=O)c2ccccc2C1=O
GI50 (TK-10): 46.6 µM | TGI (TK-10): > 100 µM | CC50 (TK-10): > 100 µM | GI50 (MCF7): 38.1 µM | TGI (MCF7): 98.9 µM | CC50 (MCF7): > 100 µM | GI50 (UACC-62): 7.54 µM | TGI (UACC-62): 35 µM | CC50 (UACC-62): 72.1 µM | GI50 (HeLa): 36.2 µM | TGI (HeLa): 67.3 µM | CC50 (HeLa): 98.4 µM

O=C(O)C1=C(Nc2ccc(CCO)cc2)C(=O)c2ccccc2C1=O
GI50 (TK-10): 91.1 µM | TGI (TK-10): > 100 µM | CC50 (TK-10): > 100 µM | GI50 (MCF7): 54.9 µM | TGI (MCF7): > 100 µM | CC50 (MCF7): > 100 µM | GI50 (UACC-62): 7.17 µM | TGI (UACC-62): 35.3 µM | CC50 (UACC-62): 72 µM | GI50 (HeLa): 72.5 µM | TGI (HeLa): > 100 µM | CC50 (HeLa): > 100 µM

N#Cc1cccc(NC2=C(C(=O)O)C(=O)c3ccccc3C2=O)c1
GI50 (TK-10): 23.7 µM | TGI (TK-10): 76.2 µM | CC50 (TK-10): > 100 µM | GI50 (MCF7): 15.1 µM | TGI (MCF7): 53.8 µM | CC50 (MCF7): 92.4 µM | GI50 (UACC-62): 3.99 µM | TGI (UACC-62): 7.17 µM | CC50 (UACC-62): 19.3 µM | GI50 (HeLa): 16 µM | TGI (HeLa): 49.1 µM | CC50 (HeLa): 82.3 µM
